Drawing on ChEMBL document CHEMBL1152843, “Synthesis of new series of 5,6-dihydro-4H-1,2-oxazines via hetero Diels-Alder reaction and evaluation of antimicrobial activity” (2009), this text covers zone of inhibition and MIC for four molecules.

Common to all, as to assay type: functional
The test system of test [1] is Staphylococcus aureus. In words: Antibacterial activity against Staphylococcus aureus MTCC 737 at 20 ug after 24 hrs by cup diffusion method. Particulars: MTCC 737, 24 h, read-out: IZ. In short, it runs like this: (§1)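 Agar cup diffusion. Plates of sterile medium in 9 cm dishes were seeded with 1 × 10⁵ cfu of bacteria, with the suspension adjusted to at least 1 × 10⁵ cfu/ml in nutrient broth. Compound in DMF was placed in 5 mm cups and pre-diffused for 1 h. Plates were incubated at 37 °C for 24 h and the inhibition zone measured in mm. DMF served as negative control.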

The subject of test [2] is Klebsiella pneumoniae. As to the kind of experiment: Antibacterial activity against Klebsiella pneumoniae […] after 24 hrs by cup diffusion method.
For test [3], the system named is Escherichia coli. In words: Antibacterial activity against Escherichia coli MTCC 443 at 20 ug after 24 hrs by cup diffusion method. Particulars: MTCC 443, 24 h, read-out: IZ. In short, it runs like this: as §1
For test [4], the system named is Fusarium verticillioides. As to the kind of experiment: Antifungal activity against Fusarium moniliforme at 20 ug after 48 hrs by cup diffusion method. To be noted: read-out: IZ. In short, it runs like this: (§2)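 Cup diffusion on 9 cm plates seeded with 1 × 10⁶ cfu of fungi, with spores adjusted to at least 1 × 10⁶ cfu/ml in potato dextrose broth. Compound in DMF was placed in 5 mm agar cups and left 1 h to diffuse. Plates were incubated at 28 °C for 48 h and the inhibition zone read in mm. DMF was the negative control.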

The subject of test [5] is Fusarium verticillioides. As to the kind of experiment: Antifungal activity against Fusarium moniliforme after 48 hrs by cup diffusion method.
In test [6] the test system is Escherichia coli. In words: Antibacterial activity against Escherichia coli MTCC 443 after 24 hrs by cup diffusion method. To be noted: MTCC 443, 24 h.
Test [7] deals with Aspergillus niger. In words: Antifungal activity against Aspergillus niger at 20 ug after 48 hrs by cup diffusion method. To be noted: read-out: IZ. In short, it runs like this:
as §2

The test system of test [8] is Pseudomonas aeruginosa. In words: Antibacterial activity against Pseudomonas aeruginosa MTCC 1688 after 24 hrs by cup diffusion method. To be noted: MTCC 1688, 24 h.
In test [9] the test system is Aspergillus flavus. In words: Antifungal activity against Aspergillus flavus after 48 hrs by cup diffusion method.
In test [10] the test system is Klebsiella pneumoniae. As to the kind of experiment: Antibacterial activity against Klebsiella pneumoniae […] at 20 ug after 24 hrs by cup diffusion method. To be noted: read-out: IZ. In short, it runs like this:
as §1

Test [11] relates to Staphylococcus aureus. In words: Antibacterial activity against Staphylococcus aureus MTCC 737 after 24 hrs by cup diffusion method. To be noted: MTCC 737, 24 h.
The subject of test [12] is Aspergillus flavus. In words: Antifungal activity against Aspergillus flavus at 20 ug after 48 hrs by cup diffusion method. Particulars: read-out: IZ. A digest of the protocol: as §2
For test [13], the system named is Fusarium oxysporum. As to the kind of experiment: Antifungal activity against Fusarium oxysporum at 20 ug after 48 hrs by cup diffusion method. Particulars: read-out: IZ. A digest of the protocol:
as §2

Test [14] deals with Aspergillus niger. As to the kind of experiment: Antifungal activity against Aspergillus niger after 48 hrs by cup diffusion method.
Test [15] deals with Pseudomonas aeruginosa. In words: Antibacterial activity against Pseudomonas aeruginosa MTCC 1688 at 20 ug after 24 hrs by cup diffusion method. To be noted: MTCC 1688, 24 h, read-out: IZ. A digest of the protocol:
as §1

Test [16] relates to Fusarium oxysporum. As to the kind of experiment: Antifungal activity against Fusarium oxysporum after 48 hrs by cup diffusion method.

Values after ≈ are worked out from the molar mass of the structure shown.

As usually defined, the MIC is the least concentration at which growth counts as inhibited. Low readings indicate greater potency, high ones weaker potency. In the case of `CCOC(=O)C1CCC(c2ccc(OC)cc2)=NO1` (centres undefined), the zone of inhibition at 20 µg/disc is 16.7 mm in the test with Staphylococcus aureus [1]; 24.7 mm with Escherichia coli [3]; 28 mm with Fusarium verticillioides [4]; 24.2 mm with Aspergillus niger [7]; 14.8 mm in the test with Klebsiella pneumoniae [10]; 25.5 mm in the test with Aspergillus flavus [12]. For the same molecule, the zone of inhibition at 20 µg/disc in the test on Fusarium oxysporum [13] turned out to be 30.7 mm; with Pseudomonas aeruginosa [15] it was 23.7 mm. In addition, the MIC in the test on Klebsiella pneumoniae [2] was 25 µg/mL (≈ 95 µM); with Fusarium verticillioides [5], 20 µg/mL (≈ 76 µM); in the test with Escherichia coli [6] it was 35 µg/mL (≈ 133 µM); against Pseudomonas aeruginosa [8], 20 µg/mL (≈ 76 µM); with Aspergillus flavus [9], 10 µg/mL (≈ 38 µM); in the test with Staphylococcus aureus [11], 20 µg/mL (≈ 76 µM). Also, the MIC in the test on Aspergillus niger [14] turned out to be 15 µg/mL (≈ 57 µM); against Fusarium oxysporum [16], 10 µg/mL (≈ 38 µM).
In the case of `N#CC1CCC(c2ccc3c(c2)CCC3)=NO1` (centres undefined), the zone of inhibition at 20 µg/disc in the test on Staphylococcus aureus [1] is 17.7 mm; in the test with Escherichia coli [3] it was 15.5 mm; in the test with Fusarium verticillioides [4] it was 13.5 mm; in the test on Aspergillus niger [7] it was 10.7 mm; in the test on Klebsiella pneumoniae [10] it was 23.8 mm; with Aspergillus flavus [12], 9.5 mm. Moreover, the zone of inhibition at 20 µg/disc came to 17.7 mm in the test on Fusarium oxysporum [13] and 31.5 mm with Pseudomonas aeruginosa [15]. The MIC against Klebsiella pneumoniae [2] was determined as 20 µg/mL (≈ 88.4 µM); in the test with Fusarium verticillioides [5] it was 40 µg/mL (≈ 177 µM); against Escherichia coli [6] it was 25 µg/mL (≈ 110 µM); in the test on Pseudomonas aeruginosa [8] it was 15 µg/mL (≈ 66.3 µM); with Aspergillus flavus [9] it was 40 µg/mL (≈ 177 µM); in the test with Staphylococcus aureus [11], 15 µg/mL (≈ 66.3 µM). For the same molecule, the MIC in the test on Aspergillus niger [14] and with Fusarium oxysporum [16] was 35 µg/mL (≈ 155 µM) throughout.
`COc1ccc(C2=NOC(C#N)CC2)cc1OC` (centres undefined): the zone of inhibition at 20 µg/disc in the test with Staphylococcus aureus [1] was determined as 15.5 mm; in the test on Escherichia coli [3], 10.5 mm; with Fusarium verticillioides [4] it was 12.8 mm; in the test on Aspergillus niger [7], 11.5 mm; with Klebsiella pneumoniae [10] it was 7.75 mm; in the test on Aspergillus flavus [12] it was 10.5 mm. Further, the values for the zone of inhibition at 20 µg/disc in the test with Fusarium oxysporum [13] and with Pseudomonas aeruginosa [15] were 15.5 mm and 24.5 mm, respectively. Further, the minimal inhibitory concentration (MIC) with Klebsiella pneumoniae [2] is 15 µg/mL (≈ 60.9 µM); in the test on Fusarium verticillioides [5] it was 30 µg/mL (≈ 122 µM); with Escherichia coli [6] it was 25 µg/mL (≈ 102 µM); against Pseudomonas aeruginosa [8] it was 10 µg/mL (≈ 40.6 µM); against Aspergillus flavus [9], 35 µg/mL (≈ 142 µM); in the test with Staphylococcus aureus [11] it was 15 µg/mL (≈ 60.9 µM). The MIC in the test on Aspergillus niger [14] was found to be 35 µg/mL (≈ 142 µM); with Fusarium oxysporum [16], 30 µg/mL (≈ 122 µM).
Turning to `c1cc2c(cc1CC1CCC(c3ccc4c(c3)CCC4)=NO1)OCO2` (centres undefined), the zone of inhibition at 20 µg/disc with Staphylococcus aureus [1] worked out at 15.7 mm; in the test on Escherichia coli [3], 11.5 mm; in the test on Fusarium verticillioides [4], 21.5 mm; in the test on Aspergillus niger [7], 18.7 mm; in the test on Klebsiella pneumoniae [10] it was 16.5 mm; in the test on Aspergillus flavus [12] it was 20.7 mm. Further, the results for the zone of inhibition at 20 µg/disc in the test on Fusarium oxysporum [13] and in the test on Pseudomonas aeruginosa [15] were 26.7 mm and 21.5 mm, respectively. The MIC was found to be 15 µg/mL (≈ 44.7 µM) against Klebsiella pneumoniae [2]; 20 µg/mL (≈ 59.6 µM) against Fusarium verticillioides [5]; 25 µg/mL (≈ 74.5 µM) with Escherichia coli [6]; 15 µg/mL (≈ 44.7 µM) in the test with Pseudomonas aeruginosa [8]; 15 µg/mL (≈ 44.7 µM) against Aspergillus flavus [9]; 10 µg/mL (≈ 29.8 µM) against Staphylococcus aureus [11]. For the same molecule, the MIC against Aspergillus niger [14] came to 20 µg/mL (≈ 59.6 µM); in the test with Fusarium oxysporum [16] it was 15 µg/mL (≈ 44.7 µM).
